Measurements pooled from the literature.
Each line is one published result; the experiments were not run side by side.
Target: Dual specificity protein kinase CLK4 (CLK4, Homo sapiens, UniProt Q9HAZ1)

`CC(C)(C)c1nc(-c2cccc(NS(=O)(=O)c3c(F)cccc3F)c2F)c(-c2ccnc(N)n2)s1` has a remaining activity of 74% (enzyme activity, inhibitor, radiometric; 1 µM).
With `O=C(NC[C@@H]1[C@H]2CN(C(=O)OCc3cc(C(F)(F)F)cc(C(F)(F)F)c3)C[C@@H]12)c1ccc2[nH]nnc2c1` the remaining binding was 98% (cell-free assay, competition with immobilised ligand; 1 µM).
For `Cn1cnc(Br)c1C1=CN(c2ncnc3[nH]cnc23)CCS1`, the inhibition was 98.8% (enzyme activity, inhibitor, radiometric; 2 µM).
For `O=C(Nc1cnn(-c2csc(C(=O)NC3COC3)c2)c1)Nc1c(F)cccc1Cl`, the remaining activity was 93.2% (enzyme activity, inhibitor; 5 µM).
For `O=C1NC(=O)c2cc(Nc3ccc(F)cc3)c(Nc3ccc(F)cc3)cc21`, the remaining signal was 88.6% (cell-free assay; 0.5 µM).
`CS(=O)(=O)N1CCCC(NC(=O)[C@H](CCC2CCCCC2)NC(=O)c2ccc(CNc3ncnc4c3nnn4-c3ccccc3)cc2)C1` (some centres unmarked) has a remaining binding of 85% (cell-free assay, competition with immobilised ligand; 0.1 µM).
With `Cc1cc(NC(=O)c2cccc3cc(-c4cccc5[nH]nc(N)c45)ccc23)ccc1F` the activity vs control was 90% (enzyme activity, inhibitor; 0.1 µM).
With `FC(F)(F)c1ccc2c(c1)nc(-c1cccnc1)n2C1CC1` the remaining binding was 100% (cell-free assay, competition with immobilised ligand; 1 µM).
For `CNC(=O)c1cc(Oc2ccc(NC(=O)Nc3ccc(Cl)c(C(F)(F)F)c3)cc2)ccn1`, the remaining signal was 95.2% (cell-free assay; 0.5 µM).
For `CC(=O)Nc1c(C(C)=O)c(=O)n(C)c2nc(-c3ccc(Cl)cc3Cl)c(-c3ccc(Cl)cc3)cc12`, the remaining binding was 100% (cell-free assay, competition with immobilised ligand; 1 µM).
For `N#CCCc1ccc2c(c1)-c1[nH]c3ccc([N+](=O)[O-])cc3c1CC(=O)N2`, the remaining signal was 77.1% (cell-free assay; 0.5 µM).
For `COc1cc(Cl)c(C(=O)N[C@@H](CN[C@H]2CC[C@@H](N)CC2)Cc2ccc(C#N)cc2)cc1-c1ccc(CN[C@H](C)c2ccc(C)cc2)o1`, the remaining activity was 103% (enzyme activity, inhibitor; 1 µM).
With `CS(=O)(=O)Nc1cccc(-c2csc(NC(=O)CSc3nc4nccnc4c(=O)n3CCc3ccccc3)n2)c1` the inhibition was 14% (enzyme activity, inhibitor; 10 µM).
The remaining signal of `Nc1ncnc2occ(-c3ccc(NC(=O)Nc4cc(C(F)(F)F)ccc4F)cc3)c12` is reported as 5.8% (cell-free assay, inhibitor; 20 µM).
With `COc1cc(-c2cc(-c3ccc(N4CCNCC4)cc3)cnc2C)cc(OC)c1OC` the inhibition was 1% (enzyme activity, inhibitor; 0.1 µM).
For `Cn1cncc1C1=CN(c2ncnc3[nH]cnc23)CCS1`, the inhibition was 84.7% (enzyme activity, inhibitor, radiometric; 2 µM).
`COc1cccc(CNC(=O)c2nc3scc(COCc4ccc(C(=O)O)cc4)c3c(=O)[nH]2)c1` has a remaining binding of 94.4% (cell-free assay, competition with immobilised ligand; 1 µM).
For `Cc1ccc(NC(=O)c2ccc(CN3CCN(C)CC3)cc2)cc1Nc1nc(-c2cccnc2)cs1`, the remaining signal was 93.3% (cell-free assay; 0.5 µM).
`C[C@@H]1CN(c2cc(-c3nn(C)c4ccc(OC5(C)CC5)cc34)ncn2)C[C@H](C)O1` has a remaining binding of 100% (cell-free assay, competition with immobilised ligand; 1 µM).
For `CN(CCCC(F)(F)F)c1nccc(-c2cnn3ncccc23)n1`, the remaining binding was 25% (binding; 1 µM).
